Experiments:
Assay type in all cases: functional
[1] = tested on: Coturnix coturnix; experiment: Effect on serum VLDL+LDL cholesterol (relative to cholestipol hydrochloride) at a dose of 50 mg/kg BW per day
Outline: (§1)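 Cholesterol-fed Japanese quail given compound mixed in diet for 2 weeks; controls diet alone (n = 17-20), positive controls colestipol hydrochloride 1000 mg/kg per day (n = 8-10), treated groups 10 birds. Jugular bleed; VLDL+LDL precipitated from serum with PEG-8000 in 0.2 M glycine pH 9, centrifuged 2000g 45 min 4 °C. Log-transformed cholesterol gives T/C; relative potency from doses giving T/C=0.5 using common slope -0.79.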

[2] = tested on: Coturnix coturnix; experiment: Effect on serum VLDL+LDL cholesterol (relative to cholestipol hydrochloride) at a dose of 100 mg/kg BW per day; outline: as §1
[3] = tested on: Coturnix coturnix; experiment: Effect on serum VLDL+LDL cholesterol (relative to cholestipol hydrochloride) at a dose of 150 mg/kg BW per day; outline: as §1
[4] = tested on: Coturnix coturnix; experiment: Effect on serum VLDL+LDL cholesterol (relative to cholestipol hydrochloride) at a doses of 25,50 mg/kg BW per day; outline: as §1
[5] = tested on: Coturnix coturnix; experiment: Effect on serum VLDL+LDL cholesterol (relative to cholestipol hydrochloride) at a doses of 25, 50, 100 mg/kg BW per day; outline: as §1
[6] = tested on: Coturnix coturnix; experiment: Effect on serum VLDL+LDL cholesterol (relative to cholestipol hydrochloride) at a dose of 100, 300 mg/kg BW per day; outline: as §1
[7] = tested on: Coturnix coturnix; experiment: Effect on serum VLDL+LDL cholesterol (relative to cholestipol hydrochloride) at a doses of 25,50, 100 mg/kg BW per day; outline: as §1
[8] = tested on: Coturnix coturnix; experiment: Effect on serum VLDL+LDL cholesterol (relative to cholestipol hydrochloride) at a doses of 50, 150 mg/kg BW per day; outline: as §1
[9] = tested on: Coturnix coturnix; experiment: Effect on serum VLDL+LDL cholesterol (relative to cholestipol hydrochloride) at a doses of 100, 150, 300 mg/kg BW per day; outline: as §1
[10] = tested on: Coturnix coturnix; experiment: Effect on serum VLDL+LDL cholesterol (relative to cholestipol hydrochloride) at a doses of 10, 25, 50, 100, 150 mg/kg BW per day; outline: as §1
[11] = tested on: Coturnix coturnix; experiment: Effect on serum VLDL+LDL cholesterol (relative to cholestipol hydrochloride) at a dose 100 of mg/kg BW per day; outline: as §1

SMILES: COC(=O)CCN(CCN(CCN(CCC(=O)OC)C1CCCCCCCCCCC1)CCN(CCC(=O)OC)C1CCCCCCCCCCC1)C1CCCCCCCCCCC1
- Relative potency [1]: 4

SMILES: C1CCCCCC(NCCN(CCNC2CCCCCCCCCCC2)CCNC2CCCCC2)CCCCC1
- Relative potency [1]: 21

SMILES: N#CCCNCCN(CCNC1CCCCCCCCCCC1)CCNC1CCCCCCCCCCC1
- Relative potency [1]: 21

SMILES: NCCNC(=O)CCNCCN(CCNCCC(=O)NCCN)CCNC1CCCCCCCCCCC1
- Relative potency [2]: 5

SMILES: NCCCNCCN(CCNCCCN)CCNC1CCCCCCCCCCC1
- Relative potency [3]: 4

SMILES: c1ccc(CNCCN(CCNC2CCCCCCCCCCC2)CCNC2CCCCCCCCCCC2)cc1
- Relative potency [4]: 18

SMILES: CN(CCN(CCN(C)C1CCCCC1)CCN(C)C1CCCCC1)C1CCCCC1
- Relative potency [3]: 5

SMILES: NCCN(CCNC(=O)c1ccccc1)CCNC(=O)c1ccccc1
- Relative potency [5]: 5

SMILES: NCCN(CCN)CCNC1CCCCCCCCCCC1
- Relative potency [6]: 5

SMILES: NCCN(CCN)CCNCc1ccc(-c2ccccc2)cc1
- Relative potency [2]: 2

SMILES: O=C(NCCN(CCNC1CCCCCCCCCCC1)CCNC1CCCCCCCCCCC1)c1ccccc1
- Relative potency [1]: 11

SMILES: C1CCCCCC(NCCN(CCNC2CCCCCCCCCCC2)CCNC2CCCCCCCCCCC2)CCCCC1
- Relative potency [7]: 6

SMILES: C1CCC(NCCN(CCNC2CCCCC2)CCNC2CCCCC2)CC1
- Relative potency [3]: 3

SMILES: c1ccc(CNCCN(CCNC2C3CC4CC(C3)CC2C4)CCNC2C3CC4CC(C3)CC2C4)cc1 (centres undefined)
- Relative potency [1]: 13

SMILES: COC(=O)CCNCCN(CCNCCC(=O)OC)CCNC1CCCCCCCCCCC1
- Relative potency [8]: 7

SMILES: C1CCCCCC(NCCN(CCNC2CCCCCCCCCCC2)CCNC2CCC3(CC2)OCCO3)CCCCC1
- Relative potency [4]: 19

SMILES: Cl.Cl.Cl.Cl.NCCN(CCNC1CCCCCCCCCCC1)CCNC1CCCCCCCCCCC1
- Relative potency [1]: 12

SMILES: N#CCCNCCN(CCNCCC#N)CCNC1CCCCCCCCCCC1
- Relative potency [3]: 2

SMILES: CCN(CC)CCN(CCN(CC)CC)CCN(CC)C1CCCCCCCCCCC1.Cl.Cl.Cl
- Relative potency [2]: 8

SMILES: CN(C)CCN(CCN(C)C1CCCCCCCCCCC1)CCN(C)C1CCCCCCCCCCC1
- Relative potency [1]: 24

SMILES: Cl.Cl.Cl.NCCN(CCNC1CCCCCCCCCCC1)CCNC1CCCCCCCCCCC1
- Relative potency [1]: 13

SMILES: Cl.Cl.Cl.c1ccc(CNCCN(CCNC2CCCCCCCCCCC2)CCNC2CCCCCCCCCCC2)cc1
- Relative potency [1]: 29

SMILES: CN(CCN(CC[N+](C)(C)C)CC[N+](C)(C)C)C1CCCCCCCCCCC1.[I-].[I-]
- Relative potency [3]: 2

SMILES: NCCN(CCN)CCNC1CCCCCCCCCCCCCC1
- Relative potency [9]: 7

SMILES: NCCCOCCN(CCOCCCN)CCOC1CCCCCCCCCCC1
- Relative potency [3]: 2

SMILES: NCCN(CCNC1CCCCCCCCCCCCCC1)CCNC1CCCCCCCCCCCCCC1
- Relative potency [3]: 7

SMILES: NCCN(CCNC1CCCCCCCCCCC1)CCNC1CCCCCCCCCCC1
- Relative potency [10]: 13

SMILES: CCCCCCCCCCCCCCCCNCCN(CCN)CCN
- Relative potency [11]: 6

SMILES: NCCN(CCN)CCNC1CCCCCCCCCCCCCCC1
- Relative potency [1]: 10

— ChEMBL document CHEMBL1125421, “Cholesterol lowering bile acid binding agents: novel lipophilic polyamines” (1992)
